Assay results published in ChEMBL document CHEMBL3853323, “Small Antimicrobial Agents Based on Acylated Reduced Amide Scaffold” (J Med Chem, 2016).
Values after ≈ are worked out from the molar mass of the structure shown. Active and inactive are the calls of the source. No cut-off for these calls is given here.

Experiments:
[1] = test system: Escherichia coli; test: Antibacterial activity against Escherichia coli ATCC 25922 after 16 to 20 hrs by two fold serial dilution method; assay type: functional
Method in brief: (§1)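 MIC as lowest concentration giving complete inhibition of growth after 20 h; at least three independent experiments, each in duplicate.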

[2] = test system: Enterococcus faecalis; test: Antibacterial activity against vancomycin resistant Enterococcus faecalis ATCC 700802 after 16 to 20 hrs by two fold serial dilution method; assay type: functional
Method in brief: (§2)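 Broth MIC: the lowest concentration giving complete growth inhibition after 20 h. Run at least three times, in duplicate each time.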

[3] = test system: Staphylococcus aureus; test: Antibacterial activity against methicillin-resistant Staphylococcus aureus ATCC 33591 after 16 to 20 hrs by two fold serial dilution method; assay type: functional; method in brief: as §2
[4] = test system: Klebsiella pneumoniae; test: Antibacterial activity against Klebsiella pneumoniae ATCC 13383 after 16 to 20 hrs by two fold serial dilution method; assay type: functional; method in brief: as §1
[5] = Cytotoxicity against human HK2 cells assessed as cell viability at 25 ug/ml after 24 hrs by MTT assay; assay type: toxicity, cell-based; settings: hk-2, 24 h
Method in brief: (§3)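 Cells seeded at 5×10^4 per well and left 12 h, then exposed 24 h to compound at 100, 50, 25, 12.5 or 6.25 μg/mL diluted in medium. Medium replaced, MTT added for 4 h, solubilized 12 h at 37 °C, A550 read; viability % = (A − Ablank)/(Acontrol − Ablank) × 100. Run at least three times.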

[6] = test system: Pseudomonas aeruginosa; test: Antibacterial activity against Pseudomonas aeruginosa ATCC 27853 after 16 to 20 hrs by two fold serial dilution method; assay type: functional; method in brief: as §1
[7] = test system: Staphylococcus epidermidis; test: Antibacterial activity against methicillin-resistant Staphylococcus epidermidis RP62A after 16 to 20 hrs by two fold serial dilution method; assay type: functional; method in brief: as §2
[8] = Cytotoxicity against human K562 cells assessed as cell viability at 25 ug/ml after 24 hrs by MTT assay; assay type: toxicity, cell-based; settings: k562, 24 h; method in brief: as §3
[9] = Hemolytic activity in human RBC after 1 hr; assay type: ADME, cell-based, Erythrocyte; settings: human red blood cells
Method in brief: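 Fresh K2EDTA human RBCs, PBS-washed, as 5% v/v suspension mixed 1:1 with compound dilutions, 37 °C for 1 h. Supernatant after centrifugation diluted in PBS, A540 read. % hemolysis relative to 2% Triton X-100 (positive) and PBS (negative). At least three runs, each in duplicate.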

[10] = Cytotoxicity against human K562 cells assessed as cell viability after 24 hrs by MTT assay; assay type: toxicity, cell-based; method in brief: as §3
[11] = Cytotoxicity against human HK2 cells assessed as cell viability after 24 hrs by MTT assay; assay type: toxicity, cell-based, HK-2; method in brief: as §3
[12] = test system: Staphylococcus aureus; test: Antibacterial activity against methicillin-resistant Staphylococcus aureus ATCC 33591 at 0.5 times MIC after 14 passages; assay type: functional
Method in brief: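 Resistance passaging: the starting MIC was measured as in the MIC assay. Bacteria from the 1/2 MIC well seeded the next day's assay. Repeated daily for 14 passages.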

[13] = test system: Staphylococcus aureus; test: Bactericidal activity against methicillin-resistant Staphylococcus aureus ATCC 33591 assessed as disruption of bacterial membrane at 25 ug/ml after 2 hrs by propidium iodide staining based fluorescence microscopy; assay type: functional
Method in brief: (§4)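 Mid-log MRSA was exposed to compound at 37 °C for 2 h, pelleted and washed three times in PBS. Cells were stained sequentially with PI (5 µg/mL) and DAPI (10 µg/mL), 15 min each on ice in the dark. Imaged with a 100× oil objective; DAPI channel 460 nm, PI channel 620 nm.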

[14] = test system: Staphylococcus aureus; test: Bactericidal activity against methicillin-resistant Staphylococcus aureus ATCC 33591 assessed as disruption of bacterial membrane at 25 ug/ml after 2 hrs by DAPI staining based fluorescence microscopy; assay type: functional; method in brief: as §4
[15] = test system: Staphylococcus aureus; test: Bactericidal activity against methicillin-resistant Staphylococcus aureus ATCC 33591 at 25 to 50 ug/ml for 10 mins to 2 hrs by time kill assay; assay type: functional
Method in brief: (§5)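 MRSA grown to mid-log in TSB was diluted to 10^6 CFU/mL. […] Samples were diluted 10^2–10^4-fold and plated on TSB agar. CFU were counted after overnight incubation at 37 °C and plotted against time.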

[16] = test system: Staphylococcus aureus; test: Bactericidal activity against methicillin-resistant Staphylococcus aureus ATCC 33591 for 10 mins to 2 hrs by time kill assay; assay type: functional; method in brief: as §5

Compound | MIC [1] [µg/mL] | MIC [2] [µg/mL] | MIC [3] [µg/mL] | MIC [4] [µg/mL] | Activity [5] | MIC [6] [µg/mL] | MIC [7] [µg/mL] | Activity [8] | HC50 at 1 h [9] [µg/mL] | IC50 at 24 h [10] [µg/mL] | IC50 at 24 h [11] [µg/mL] | Activity [12] | Activity [13] | Activity [14] | Activity [15] | Activity [16]
NCCCC[C@H](NC(=O)[C@@H](N)CCCN)C(=O)N[C@@H](Cc1ccccc1)CN(CC(=O)NCC12CC3CC(CC(C3)C1)C2)C(=O)CC12CC3CC(CC(C3)C1)C2 | 6.25 (≈ 8.07 µM) | 6.25 (≈ 8.07 µM) | 3.12 (≈ 4.03 µM) | > 25 | Non-Toxic | 6.25 (≈ 8.07 µM) | 3.12 (≈ 4.03 µM) | Non-Toxic | 200 | – | – | – | – | – | – | –
CC(C)(C)c1ccc(CNC(=O)CN(C[C@H](Cc2ccccc2)NC(=O)[C@@H](N)CCCCN)C(=O)CC23CC4CC(CC(C4)C2)C3)cc1 | 6.25 (≈ 9.5 µM) | 6.25 (≈ 9.5 µM) | 6.25 (≈ 9.5 µM) | 6.25 (≈ 9.5 µM) | Non-Toxic | 6.25 (≈ 9.5 µM) | 3.12 (≈ 4.74 µM) | Non-Toxic | 120 | – | – | – | – | – | – | –
NCCCC[C@H](N)C(=O)N[C@@H](Cc1ccccc1)CN(CC(=O)NCc1cccc2ccccc12)C(=O)CC12CC3CC(CC(C3)C1)C2 | 12.5 (≈ 19.2 µM) | 12.5 (≈ 19.2 µM) | 6.25 (≈ 9.59 µM) | 12.5 (≈ 19.2 µM) | Non-Toxic | 6.12 (≈ 9.39 µM) | 6.25 (≈ 9.59 µM) | Non-Toxic | 225 | – | – | – | – | – | – | –
CCCCCCCCCC(=O)N[C@@H](Cc1c[nH]c2ccccc12)C(=O)N[C@@H](CC(N)=O)C(=O)N[C@@H](CC(=O)O)C(=O)N[C@@H]1C(=O)NCC(=O)N[C@@H](CCCN)C(=O)N[C@@H](CC(=O)O)C(=O)N[C@H](C)C(=O)N[C@@H](CC(=O)O)C(=O)NCC(=O)N[C@H](CO)C(=O)N[C@@H]([C@H](C)CC(=O)O)C(=O)N[C@@H](CC(=O)c2ccccc2N)C(=O)O[C@@H]1C [DAPTOMYCIN] | > 50 | 1 (≈ 0.617 µM) | 0.5 (≈ 0.309 µM) | > 50 | – | > 50 | 0.5 (≈ 0.309 µM) | – | – | – | – | – | – | – | – | –
NCCCC[C@H](N)C(=O)N[C@@H](Cc1ccccc1)CN(CC(=O)NCc1cccc2ccccc12)C(=O)c1ccc2ccccc2c1 | 25 (≈ 39.7 µM) | 25 (≈ 39.7 µM) | 25 (≈ 39.7 µM) | 25 (≈ 39.7 µM) | Non-Toxic | 12.5 (≈ 19.8 µM) | 12.5 (≈ 19.8 µM) | Non-Toxic | 290 | – | – | – | – | – | – | –
NCCCC[C@@H](CN(CC(=O)NCc1cccc2ccccc12)C(=O)CCCN)NC(=O)c1ccc2ccccc2c1 | > 50 | 25 (≈ 44 µM) | 25 (≈ 44 µM) | > 50 | – | > 50 | 25 (≈ 44 µM) | – | – | – | – | – | – | – | – | –
NCCCC[C@H](N)CN(CC(=O)NCc1cccc2ccccc12)C(=O)c1ccc2ccccc2c1 | 25 (≈ 51.8 µM) | 25 (≈ 51.8 µM) | 25 (≈ 51.8 µM) | 25 (≈ 51.8 µM) | – | 6 (≈ 12.4 µM) | 25 (≈ 51.8 µM) | – | – | – | – | – | – | – | – | –
COLISTIN | 0.5 | > 50 | > 50 | 0.5 | – | 1 | > 50 | – | – | – | – | – | – | – | – | –
NCCCC[C@H](N)C(=O)N[C@@H](Cc1ccccc1)CN(CC(=O)N(Cc1ccccc1)Cc1ccccc1)C(=O)CC12CC3CC(CC(C3)C1)C2 | 6.25 (≈ 9.03 µM) | 6.25 (≈ 9.03 µM) | 6.25 (≈ 9.03 µM) | 12.5 (≈ 18.1 µM) | Non-Toxic | 25 (≈ 36.1 µM) | 6.25 (≈ 9.03 µM) | Non-Toxic | 180 | – | – | – | – | – | – | –
NCCCC[C@H](N)C(=O)N[C@@H](Cc1ccccc1)CN(CC(=O)NCc1cc(C(F)(F)F)cc(C(F)(F)F)c1)C(=O)CC12CC3CC(CC(C3)C1)C2 | 3.12 (≈ 4.23 µM) | 6.25 (≈ 8.47 µM) | 3.12 (≈ 4.23 µM) | 6.25 (≈ 8.47 µM) | Non-Toxic | 6.25 (≈ 8.47 µM) | 3.12 (≈ 4.23 µM) | Non-Toxic | 210 | – | – | – | – | – | – | –
NCCCC[C@@H](CN(CC(=O)NCc1cccc2ccccc12)C(=O)c1ccc2ccccc2c1)NC(=O)[C@@H](N)CCCCN | > 50 | > 50 | > 50 | > 50 | – | > 50 | > 50 | – | – | – | – | – | – | – | – | –
NCCCC[C@@H](CN(CC(=O)NCc1cccc2ccccc12)C(=O)CC12CC3CC(CC(C3)C1)C2)NC(=O)[C@@H](N)CCCCN | > 50 | > 50 | > 50 | > 50 | – | > 50 | > 50 | – | – | – | – | – | – | – | – | –
N=C(N)NCCC[C@H](N)C(=O)N[C@@H](Cc1ccccc1)CN(CC(=O)NCc1cccc2ccccc12)C(=O)c1ccc2ccccc2c1 | 50 (≈ 76 µM) | 25 (≈ 38 µM) | 25 (≈ 38 µM) | 25 (≈ 38 µM) | – | 25 (≈ 38 µM) | 12.5 (≈ 19 µM) | – | 300 | > 100 | > 100 | – | – | – | – | –
NCCCC[C@H](N)C(=O)N[C@@H](Cc1ccccc1)CN(CC(=O)NCc1ccc(C(F)(F)F)cc1)C(=O)CC12CC3CC(CC(C3)C1)C2 | 6.25 (≈ 9.33 µM) | 6.25 (≈ 9.33 µM) | 6.25 (≈ 9.33 µM) | 6.25 (≈ 9.33 µM) | Non-Toxic | 12.5 (≈ 18.7 µM) | 3.12 (≈ 4.66 µM) | Non-Toxic | 200 | – | – | – | – | – | – | –
NCCCC[C@H](NC(=O)[C@@H](N)CCCCN)C(=O)N[C@@H](Cc1ccccc1)CN(CC(=O)NCC12CC3CC(CC(C3)C1)C2)C(=O)CC12CC3CC(CC(C3)C1)C2 | 6.25 (≈ 7.93 µM) | 6.25 (≈ 7.93 µM) | 1.56 (≈ 1.98 µM) | > 25 | Non-Toxic | 6.25 (≈ 7.93 µM) | 3.12 (≈ 3.96 µM) | Non-Toxic | 280 | – | – | Active | Active | Active | Active | Dose-dependent effect
NCCCC[C@H](N)C(=O)N[C@@H](Cc1ccccc1)CN(CC(=O)NCc1ccc(-c2ccccc2)cc1)C(=O)CC12CC3CC(CC(C3)C1)C2 | 6.25 (≈ 9.22 µM) | 6.25 (≈ 9.22 µM) | 6.25 (≈ 9.22 µM) | 12.5 (≈ 18.4 µM) | Non-Toxic | 12.5 (≈ 18.4 µM) | 6.25 (≈ 9.22 µM) | Non-Toxic | 160 | – | – | – | – | – | – | –
N=C(N)NCCC[C@H](N)C(=O)N[C@@H](CCCCN)C(=O)N[C@@H](Cc1ccccc1)CN(CC(=O)NCC12CC3CC(CC(C3)C1)C2)C(=O)CC12CC3CC(CC(C3)C1)C2 | 6.25 (≈ 7.66 µM) | 6.25 (≈ 7.66 µM) | 3.12 (≈ 3.82 µM) | > 25 | Non-Toxic | 6.25 (≈ 7.66 µM) | 3.12 (≈ 3.82 µM) | Non-Toxic | 250 | – | – | – | – | – | – | –
